High-throughput results as filed in PubChem BioAssay.
KCNK3 block: human KCNK3 channel inhibitors, primary screen, CHO cells, FluxOR thallium flux, B-score; Potassium channel subfamily K member 3 (Homo sapiens), O14649; FluxOR fluorescence; active compounds read low; B-score at 10 µM; actives 0.84% (n = 340,000);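 active means B-score under library mean minus 4 SD, starting fluorescence ratio at most library mean plus 5 SD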;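 further: more negative B-score means stronger inhibition of thallium flux through KCNK3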
Target sequence (O14649 whole entry, looked up): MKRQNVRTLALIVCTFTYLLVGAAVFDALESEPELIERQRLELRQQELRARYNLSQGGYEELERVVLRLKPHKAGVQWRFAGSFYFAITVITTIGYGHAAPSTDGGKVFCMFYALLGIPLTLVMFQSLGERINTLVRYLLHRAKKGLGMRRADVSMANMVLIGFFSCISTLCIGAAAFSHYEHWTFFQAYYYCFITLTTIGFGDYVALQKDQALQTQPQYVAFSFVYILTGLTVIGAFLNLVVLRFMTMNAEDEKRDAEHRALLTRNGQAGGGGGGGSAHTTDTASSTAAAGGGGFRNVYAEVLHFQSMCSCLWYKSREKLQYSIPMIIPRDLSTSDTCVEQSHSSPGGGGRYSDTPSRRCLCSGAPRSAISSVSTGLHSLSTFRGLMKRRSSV
KCNK9 block: KCNK9 potassium channel inhibitors, primary screen, HEK293 cells, thallium flux | AID 488922, 2010 | FluxOR thallium flux fluorescence; active compounds read low | actives 1.2% (n = 310,000) | B-score at 10 µM;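 active means ratio B-score over 3 SD below the library mean, with starting fluorescence within 5 SD of its mean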;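 further: negative B-score means less thallium flux so channel inhibition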
Kir21 inh: inhibitors of mouse Kir2.1 inward-rectifier potassium channel; B-score at 10 µM; Inward rectifier potassium channel 2 (Mus musculus), P35561; actives 0.85% (n = 310,000); AID 1672, 2009; HEK293-Kir2.1, FluxOR thallium flux fluorescence; active compounds read low;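 active means fluorescence ratio B-score at or below minus 3 SD of library scores, with starting-brightness B-score within 2 SD, cut at about -4.2 in these data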;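 further: channel flux triggered by added potassium and thallium sulfate stimulus; B-score of peak minus minimum fluorescence over baseline after thallium stimulus; more negative B-score means stronger Kir2.1 block with less thallium influx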
KCNQ1 act: potentiators or activators of KCNQ1 channel, primary screen, cell-based, thallium flux, high-throughput; actives 0.35% (n = 310,000); CHO-K1 KCNQ1, thallium flux FluxOR fluorescence; active compounds read high; B-score at 10 µM; Potassium voltage-gated channel subfamily KQT member 1 (Homo sapiens), P51787;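 active means fluorescence ratio B-score, a plate-corrected score, at least three library SD, with initial intensity B-score within 5 SD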
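Test system: CHO-K1 cells stably expressing KCNQ1 / Medium: assay buffer / Also added: depolarizing K+/Tl+ stimulus, K2SO4 and Tl2SO4 each 12.5 mM in 5x stock / Incubation: 90 min dye loading and 20 min compound exposure, both at room temperature / Signal: thallium influx via FluxOR fluorescence, kinetic imaging / Evaluation: B score of baseline-normalized fluorescence ratio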
KCNQ1 block: inhibitors of human KCNQ1 channel, primary screen, cell-based, thallium flux, high-throughput; actives 1.3% (n = 310,000); Potassium voltage-gated channel subfamily KQT member 1 (Homo sapiens), P51787; CHO-K1 KCNQ1, FluxOR thallium flux fluorescence; active compounds read high; B-score at 10 µM; AID 2642, 2010;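 active means compounds whose thallium flux B-score, printed positive for inhibition, exceeds three library SD while starting fluorescence stays within three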;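 further: channel opened by potassium depolarization with thallium stimulus after 20 min compound exposure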
hERG rescue: hERG rescue from dofetilide block, primary screen, cell-based, CHO-hERG, FluxOR thallium flux, dofetilide IC70; Voltage-gated inwardly rectifying potassium channel KCNH2 (Homo sapiens), Q12809; dofetilide IC70 present; actives 0.51% (n = 310,000); activation (rescue from dofetilide block), less the hit threshold, % at 10 µM;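 active means activation above the mean of controls blocked by dofetilide plus 5 SD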;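 further: thallium influx through hERG after potassium depolarization seen as dye fluorescence rise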
KCNK9 block conf: KCNK9 potassium channel inhibitors, confirmation, HEK293 cells, thallium flux, duplicate | inhibition, % at 10 µM | shares compounds with KCNK9 block | FluxOR thallium flux fluorescence | actives 43% (n = 4,900) | AID 492992, 2010;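 active means thallium signal inhibited by more than 5 SD of the compound-free buffer control wells, on both duplicate plates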
Kir21 sel: mouse Kir2.1 channel inhibition, confirmation, selectivity assay for KCNK9 modulator project, cell-based, HEK293, thallium flux. inhibition, % at 10 µM. shares compounds with KCNK9 block. Kir2.1 cells, FluxOR thallium flux fluorescence. AID 492993, 2010. actives 4% (n = 4,900);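 active means thallium signal drop more than 5 SD beyond the mean of the no-compound control wells, seen in both duplicate plates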;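 further: signal is fluorescence rise after thallium addition divided by baseline fluorescence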
HEK293 Tl ctr: thallium flux in non-induced HEK293 cells, confirmation, counter-screen for KCNK9 inhibitor project, cell-based, second counter screen, non-induced KCNK9-HEK293. shares compounds with KCNK9 block. FluxOR thallium flux. actives 40% (n = 4,900). inhibition, % at 10 µM. AID 492997, 2010;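 active means thallium signal drop beyond 5 SD of the untreated control mean, on both duplicate plates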
A number is an active result; n = inactive; x = no result given. Rows were chosen to be rich in hits. Some 3.7% of all compounds tested hit in one or more screens of this group.

SMILES	KCNK3 block	KCNK9 block	Kir21 inh	KCNQ1 act	KCNQ1 block	hERG rescue	KCNK9 block conf	Kir21 sel	HEK293 Tl ctr
CCOC(=O)c1cc(-c2ccc(/C=C3/C(=O)N(c4ccc(C(=O)O)cc4)N=C3C)o2)ccc1Cl	n	n	n	n	n	n	n	n	n
CC(=O)N1c2c(ccc3ccccc23)C(C)CC12CCCCC2 (centres undefined)	n	-14	n	n	n	n	49%	n	47%
Nc1nc(-c2cccc(NS(=O)(=O)c3ccccc3)c2)cs1	n	n	n	n	n	n	x	x	x
CCOc1ccccc1NC(=O)COC(=O)c1nc2nccc(C)n2n1	n	x	x	x	x	x	x	x	x
CCC(CC)=N/N=C/c1c(O)n(CC)c2cc(C3=NNC(=O)CC3)ccc12	n	n	n	n	n	n	x	x	x
CC1(N=Cc2cc(Cl)ccc2O)COP(=O)(NC2CCCC2)OC1 (centres undefined)	n	x	x	x	x	x	x	x	x
CCCC(=O)Nc1cc(C(=O)O)ccc1Sc1ccccc1	n	n	n	n	n	n	x	x	x
CN(C)c1ccccc1C(=O)N1CCCC(C(=O)c2ccc3ccccc3c2)C1 (centres undefined)	n	n	n	n	n	n	n	n	n
COc1cc(OC)c(OC)cc1/C=C/C(=O)OCC(=O)Nc1c(C)n(C)n(-c2ccccc2)c1=O	n	x	x	x	x	x	x	x	x
COc1ccccc1N(C)S(=O)(=O)c1ccc(C)c(C(=O)NC(C)c2ccccn2)c1 (centres undefined)	n	x	x	x	x	x	x	x	x
Cc1cccc(N=Nc2c(C)nn(-c3ccccc3)c2N)c1C	n	-9.3	n	n	n	n	34%	n	n
CCOc1ccc2nc(SCC(=O)Nc3cc(C)on3)c(C)cc2c1	n	n	n	n	n	n	x	x	x
COc1ccc(S(=O)(=O)Cc2ccc(C(=O)N3CCN(c4cccc(C)c4)C(C)C3)o2)cc1 (centres undefined)	n	n	n	n	n	n	n	n	n
CCC(=O)N(CCC(c1ccc(C)cc1)c1ccco1)Cc1ccco1 (centres undefined)	n	-16	n	n	n	n	68%	n	46%
CN(C)C(=O)CSc1n[nH]c(=O)n1CCc1ccccc1	n	n	n	n	n	n	x	x	x
c1ccc(-c2nc(NCc3cccnc3)c3oc4ccccc4c3n2)cc1	n	-10	n	n	n	7.9	38%	n	32%
CC1(C)CC(C(CCN(Cc2ccccc2)C(=O)c2ccco2)c2ccc(F)cc2)CCO1 (centres undefined)	n	-10	n	n	n	n	67%	n	50%
CN(C)C(C(=O)Nc1cc(Cl)cc(Cl)c1)c1ccccc1 (centres undefined)	n	-10	n	n	n	n	44%	n	30%
CCOc1ccc(NC(=O)Nc2nc3ccc(S(C)(=O)=O)cc3s2)cc1	n	n	n	n	n	n	x	x	x
CCOC(=O)C1CCN(Cc2cn(C)nc2-c2ccc(Oc3ccccc3)cc2)CC1	n	n	n	n	n	n	n	n	n
Cc1onc(-c2ccc(Cl)cc2Cl)c1-c1csc(N/N=C/c2ccccc2)n1	n	n	n	n	n	n	x	x	x
O=C(O)CC(CC(=O)Nc1ccc(-n2ccc(C(F)(F)F)n2)cc1)c1ccccc1 (centres undefined)	n	n	n	n	n	n	x	x	x
CCC(C)(C)n1nnnc1C(c1cccs1)N1CCc2ccccc21 (centres undefined)	n	-9.2	n	n	n	n	51%	n	36%
CCOC(=O)c1c(C)nc2c(c1-c1ccc(Cl)cc1)C(=O)CC(C)(C)C2	n	n	n	n	n	n	x	x	x
O=C(Cc1c(Cl)cccc1Cl)OCC(=O)N1CCc2ccccc2C1	n	n	n	n	n	n	n	n	n
SMILES	KCNK3 block	KCNK9 block	Kir21 inh	KCNQ1 act	KCNQ1 block	hERG rescue	KCNK9 block conf	Kir21 sel	HEK293 Tl ctr
Cc1ccc(S(=O)(=O)N2CCN(C(=O)CSc3ncc(C(F)(F)F)cc3Cl)CC2)cc1	n	n	n	n	n	n	n	n	n
CCOc1cc(/C=C/C(=O)OCC(=O)NCC2CCCO2)cc(Cl)c1OC (centres undefined)	n	x	x	x	x	x	x	x	x
N#CC1=C2SCN(c3ccccc3)CN2C(=O)CC1c1ccccc1Cl (centres undefined)	n	n	n	n	n	n	n	n	n
COc1ccc(OC)c(-c2csc(NC(=O)C3c4ccccc4Oc4ccccc43)n2)c1	n	-9.13	n	n	n	n	36.0%	n	32.5%
COc1ccc(/C=C/CN2CCC(n3nccc3NC(=O)C3CCCC3)CC2)cc1	n	n	n	n	n	n	x	x	x
CCC1=C(OC(=O)N(CC)CC)N2C(=O)OC(=NCCOC)[C@]2(Cc2ccccc2)[C@H]2C1=CC[C@H]1C(=O)N(C)C(=O)[C@H]12	n	n	n	n	n	n	x	x	x
CCOc1cc(/C=N/NC(=O)c2cc(-c3cccc(OC)c3)nc3ccccc23)ccc1O	n	n	n	n	n	n	x	x	x
Cc1ccc(Cn2c(SCC(=O)N3CC(=O)Nc4ccccc43)nc3ccccc3c2=O)cc1	n	n	n	n	n	n	n	n	n
CCc1nc(Nc2ccc(O)cc2)c2oc3ccccc3c2n1	n	n	n	n	n	n	x	x	x
CCc1ccc(CN2CCCC(C(=O)Nc3ccccc3-c3ccc(OC)cc3)C2)o1 (centres undefined)	n	-8.7	-5.9	n	n	n	n	n	28%
COc1cccc(C2CC(=O)N3CN(c4cccc(Cl)c4C)CSC3=C2C#N)c1OC (centres undefined)	n	n	n	n	n	n	n	n	n
C=C1c2nc3ccccc3n2C=C(c2ccc(C)cc2)N1c1ccccc1	n	x	x	x	x	x	x	x	x
CSc1nc(N)nc2c1ncn2CC(=O)NCC1CCCO1 (centres undefined)	n	x	x	x	x	x	x	x	x
COc1ccc(OC)c(Nc2nc(-c3sc(NC(=O)CC(C)C)nc3C)cs2)c1	n	-16.5	n	n	n	n	39.5%	n	31.5%
